According to PMC4677462 (Organic & biomolecular chemistry, 2012):

Legend:
HIF-1α [1] = experiment: HIF-1α stabilisation immunoblot in Hep3B cells; assay type: cell-based, human; conditions: for Cell-based activity HIF-1α Induction: methyl or ethyl esters (numbers in parentheses) tested, 0.1 mM and 1 mM; for Cell-based activity HIF-1α Induction / HIF-1α stabilization / HIF-1α stabilization in presence of Fe(II): Hep3B cells, 6 h; for HIF-1α stabilization: absence of added Fe(II); for HIF-1α stabilization in presence of Fe(II): equimolar amount of Fe(II)
In short: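 Confluent human Hep3B hepatoma cells given methyl or ethyl ester forms of test compounds (100 mM DMSO stock) for 6 h under normoxia. Fe(II) experiments added equimolar Fe(II) either at the start or for the final 2 h, with DFO and DMOG as comparators. Whole-cell lysate immunoblots probed with mouse anti-HIF-1α (clone 54).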

PHD2 = PHD2 (Homo sapiens, UniProt Q9GZT9); experiment: AlphaScreen PHD2 inhibition assay; assay type: biochemical; conditions: 10μM and 300μM of compounds
[2] = target: catalytic domain of PHD2 (residues 181-426) (Homo sapiens, UniProt Q9GZT9); experiment: Non-denaturing ESI-MS binding to PHD2 in presence of Fe; conditions: standard conditions; for PHD2-iron-compound complex formation / binding of a second iron in ESI-MS: 2 equiv. Fe(II), 1 equiv. compound; for ESI-MS competition with NOG for binding to PHD2: equimolar NOG
HIF-1α [3] = experiment: HIF-1α stabilisation immunoblot in RCC4/VHL cells; assay type: cell-based, human; conditions: 200 μM and 1mM
[4] = test system: HIF prolyl and asparaginyl hydroxylases; experiment: HIF-1α prolyl; assay type: cell-based, human; conditions: RCC4 cells, 1 mM and 2 mM
In short: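 VHL-defective RCC4 renal carcinoma cells carrying empty vector (RCC4/VA), which cannot degrade HIF-1α by the proteasome, grown to confluence and treated 5 h with test compound from 100 mM DMSO stock. Whole-cell lysate immunoblots probed with Hyp564- and HyAsn803-specific antibodies. Signals normalised to HIF-1α band intensity, with β-tubulin/β-actin as loading controls. DMSO negative and DMOG positive controls.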

Chain of catalytic domain of PHD2 (residues 181-426) (Q9GZT9 181-426): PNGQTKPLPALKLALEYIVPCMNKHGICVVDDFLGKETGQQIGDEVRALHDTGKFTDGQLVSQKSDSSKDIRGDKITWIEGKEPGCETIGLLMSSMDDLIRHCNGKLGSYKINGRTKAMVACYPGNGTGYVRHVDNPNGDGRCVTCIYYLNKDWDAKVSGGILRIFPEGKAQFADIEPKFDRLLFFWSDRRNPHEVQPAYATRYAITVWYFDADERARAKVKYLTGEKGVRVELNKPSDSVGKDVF
Chain of PHD2 (Q9GZT9 181-426): as above

## O=C(O)CNC(=O)c1nc(Cl)c2ccccc2c1O [BIQ, 2-(1-chloro-4-hydroxyisoquinoline-3-carboxamido)acetic acid]
HIF-1α [1]
  Cell-based activity HIF-1α Induction: Active

## O=C(O)CCCC(=O)NNC(=O)c1ccccn1 [Compound 2]
PHD2
  PHD2 inhibition in initial two-concentration screening: weak PHD2 inhibitors
[2]
  PHD2-iron-compound complex formation / binding of a second iron in ESI-MS: formed a two-iron complex with PHD2

## O=C(O)/C=C\C(=O)NNC(=O)c1ccccn1 [Compound 4]
PHD2
  PHD2 inhibition in initial two-concentration screening: weak PHD2 inhibitors

## O=C(O)/C=C/C(=O)NNC(=O)c1ccccn1 [Compound 5]
[2]
  PHD2-iron-compound complex formation / binding of a second iron in ESI-MS: only bound to one iron
HIF-1α [3]
  HIF-1α upregulation: upregulated HIF-1α, but to a lesser extent than its ester

## O=C(O)/C=C/C(=O)NNC(=O)c1cccnc1 [Compound 9]
[2]
  ESI-MS competition with NOG for binding to PHD2: compete effectively with NOG for binding to PHD2

## O=C(O)CCC(=O)NNC(=O)c1cc2ccccc2cn1 [Compound 11]
HIF-1α [1]; human hepatoma Hep3B cells, free acid form
  HIF-1α levels, free carboxylate compounds: did not up-regulate HIF-1α levels
[2]
  ESI-MS competition with NOG for binding to PHD2: compete effectively with NOG for binding to PHD2

## O=C(O)/C=C/C(=O)NNC(=O)c1cc2ccccc2cn1 [Compound 14]
HIF-1α [3]
  HIF-1α upregulation: almost no HIF-1α induction

## CC(=O)N(O)CCCCCNC(=O)CCC(=O)N(O)CCCCCNC(=O)CCC(=O)N(O)CCCCCN [DFO, deferoxamine]
HIF-1α [1]
  HIF-1α stabilization: induced HIF-1α stabilization
  HIF-1α stabilization in presence of Fe(II): HIF-1α stabilization was not observed

## COC(=O)CNC(=O)C(=O)OC [DMOG, Dimethyloxalyl glycine]
HIF-1α [1]
  HIF-1α stabilization: induced HIF-1α stabilization
  HIF-1α stabilization in presence of Fe(II): reduction in HIF-1α stabilization
  Cell-based activity HIF-1α Induction: Active
[4]
  Inhibition of HIF prolyl-hydroxylation: only partially inhibited
